The subject of one assay is HL-60. The assay can be described thus: Cytotoxicity against human HL60 cells after 72 hrs by MTT assay. Type of assay: functional, cell-based.
Another assay concerns A549. The assay can be described thus: Cytotoxicity against human A549 cells after 24 hrs by SRB method. Format: functional, cell-based. A general note: The SRB assay estimates cell density from bound dye.
A further assay has as its system Escherichia coli. The assay can be described thus: Antimicrobial activity against Escherichia coli after 24 hrs by agar dilution method. Type of assay: functional, organism-based. The procedure, abridged: (§1)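 Each organism was tested separately by agar dilution. The MIC was recorded as the read-out and given in µM.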
(In general: Agar dilution tests growth on a series of plates holding different concentrations.)

Another assay has as its system Staphylococcus aureus. The experiment in a line: Antimicrobial activity against Staphylococcus aureus after 24 hrs by agar dilution method. Format: functional, organism-based. The method, boiled down: as §1
The next assay relates to Candida albicans. The assay can be described thus: Antimicrobial activity against Candida albicans after 24 hrs by agar dilution method. Format: functional. The procedure, abridged:
as §1

≈ marks a conversion by molar mass, not a printed value. Calls of active or inactive are those of the source. The rule behind the calls is not given here.

One may read the MIC as the lowest concentration that inhibits growth of the organism.

Regarding `C/C=C/C=C/C=C/C(=O)N[C@H]1CCCNC(=O)[C@H](C)NC(=O)[C@H](C(C)C)N(C)C1=O`, the inhibition result in the assay on HL-60 and with A549 was “inactive” each time. For the same compound, the MIC result in the assay with Escherichia coli and with Staphylococcus aureus was “inactive” each time. The compound also had an MIC in the assay on Candida albicans of 30 µM (≈ 12.6 µg/mL).
As for `C/C=C/C=C/C=C/C(=O)N[C@H]1CCCNC(=O)[C@H](C)N(C)C(=O)[C@H](C(C)C)NC1=O` [SCLEROTIOTIDE A], the inhibition entry in the assay with HL-60 and with A549 was “inactive” each time. Moreover, the MIC entry with Escherichia coli and in the assay on Staphylococcus aureus was “inactive” throughout. The compound also returned an MIC with Candida albicans of 7.5 µM (≈ 3.14 µg/mL).
On to `C/C=C/C=C/C(=O)N[C@H]1CCCNC(=O)[C@H](C)N(C)C(=O)[C@H](C(C)C)N(C)C1=O` [SCLEROTIOTIDE B], for which the inhibition result in the assay on HL-60 and with A549 was “inactive” in each case. Further, the MIC entry in the assay on Escherichia coli and with Staphylococcus aureus was “inactive” throughout. In the assay on Candida albicans, this compound returned an MIC of 3.8 µM (≈ 1.54 µg/mL).
Take `CC(C)[C@H]1C(=O)N(C)[C@@H](C)C(=O)NCCC[C@H](NC(=O)/C=C/C=C/C=O)C(=O)N1C` [SCLEROTIOTIDE F]: the inhibition entry in the assay with HL-60 and with A549 was “inactive” throughout. Also, the MIC result in the assay on Escherichia coli and in the assay with Staphylococcus aureus was “inactive” in each case. In the assay on Candida albicans, this compound showed an MIC of 30 µM (≈ 12.6 µg/mL).
In the case of `CC(C)[C@H]1C(=O)N(C)[C@@H](C)C(=O)NCCC[C@H](NC(=O)/C=C/C=C/[C@@H](O)[C@@H](C)O)C(=O)N1C` [SCLEROTIOTIDE I], the inhibition result in the assay with HL-60 and in the assay with A549 was “inactive” throughout. The MIC entry with Escherichia coli and in the assay on Staphylococcus aureus was “inactive” each time. In addition, the MIC in the assay on Candida albicans turned out to be 6.7 µM (≈ 3.13 µg/mL).

(Values after ChEMBL document CHEMBL1165987, “Cyclic tripeptides from the halotolerant fungus Aspergillus sclerotiorum PT06-1” (2010).)
